Test results reported in article PMC5305809 (ACS chemical biology, 2016).

Experiments:
HDAC8 = target: T1, HDAC8 (Homo sapiens, UniProt Q9BY41); test: HDAC8 kinetics assay on H3K9 acyl peptides; format: biochemical; conditions: for kcat/Km: from slope of linear plot where kcat ND
T1 sequence (Q9BY41 1-377): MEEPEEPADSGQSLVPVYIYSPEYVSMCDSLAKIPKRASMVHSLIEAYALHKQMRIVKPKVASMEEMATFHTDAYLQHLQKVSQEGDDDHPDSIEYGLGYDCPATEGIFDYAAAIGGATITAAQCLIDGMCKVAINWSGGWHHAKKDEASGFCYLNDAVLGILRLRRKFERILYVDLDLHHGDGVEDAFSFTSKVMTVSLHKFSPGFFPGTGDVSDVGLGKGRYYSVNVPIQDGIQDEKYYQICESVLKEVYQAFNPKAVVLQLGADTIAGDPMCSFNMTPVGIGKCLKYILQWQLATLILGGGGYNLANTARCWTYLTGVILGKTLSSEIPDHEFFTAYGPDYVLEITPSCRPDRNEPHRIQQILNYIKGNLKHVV

Jurkat cells [1] = test: Global fatty acylation by metabolic labeling; format: cell-based; conditions: 25 μM inhibitor, 15 hrs
HEK-293T cells = test: Global fatty acylation by metabolic labeling; format: cell-based, human
Procedure, shortened: (§1)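 Cells grown in DMEM with 10% FBS at 37 °C, 5% CO2. They were pretreated with test compound or DMSO, then cultured with Alk12, an alkyne myristic acid analogue, for metabolic labeling. Labeled proteins were clicked to BODIPY-azide and precipitated. Cysteine acylation was removed with 0.5 M hydroxylamine pH 8.0 at 95 °C for 7 min. Read-out was in-gel fluorescence after SDS-PAGE.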

HeLa cells = test: Global fatty acylation by metabolic labeling; format: cell-based
Procedure, shortened: as §1

Jurkat cells [2] = test: Western blot for global protein lysine acetylation; format: cell-based; conditions: Jurkat cells treated with 25 μM HDAC inhibitor
Procedure, shortened: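 Jurkat cells in RPMI 1640 with 10% FBS, exposed to test compound (25 μM) for 15 hrs. Cells lysed in 4% SDS buffer with protease inhibitor cocktail and nuclease, protein quantified by BCA.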

MDA-MB 231 cells = test: Global fatty acylation by metabolic labeling; format: cell-based
Procedure, shortened: as §1

[3] = recombinant HDAC8 from E. coli, 1 μM, 37 °C, 1 hr, pH 8, duplicate, ± S.D., SD
[4] = recombinant HDAC8 from E. coli, 1 μM, 37 °C, 1 hr, pH 8, duplicate, ± S.D.
[5] = recombinant HDAC8 from Sf9 insect cells

| Compound | Km (HDAC8; [3]) [µM] | kcat (HDAC8; [3]) [S^−1] | Km (HDAC8; [4]) [µM] | global protein lysine fatty acylation vs control (Alk12 labeling) (Jurkat cells [1]) | global lysine acetylation level (Western blot) (Jurkat cells [2]) | further results |
| --- | --- | --- | --- | --- | --- | --- |
| KQTARKSTGGWW [Octanoyl H3K9] | 146 ± 10.3 | 0.0202 ± 0.0005 |  |  |  |  |
| KQTARKSTGGWW [Dodecanoyl H3K9] | 69.5 ± 10.1 | 0.0123 ± 0.0013 |  |  |  |  |
| KQTARKSTGGWW [Palmitoyl H3K9] | 18.3 ± 7.4 | 0.0005 ± 0.00007 |  |  |  |  |
| KQTARKSTGGWW [Butyryl H3K9] |  |  | > 200 |  |  |  |
| COc1ccc(Cn2ccc3ccc(C(=O)NO)cc32)cc1 [PCI-34051] |  |  |  | exhibited enhanced global protein lysine fatty acylation | did not noticeably increase protein lysine acetylation | fatty acylation vs DMSO control (Alk12 labeling) (HEK-293T cells): slightly increased fatty acylation; fatty acylation vs DMSO control (Alk12 labeling) (HeLa cells): slightly increased fatty acylation; fatty acylation vs DMSO control (Alk12 labeling) (MDA-MB 231 cells): slightly increased fatty acylation |
| KQTARKSTGGWW [Myristoyl H3K9] | 15.8 ± 5.1 | 0.0019 ± 0.0003 | ~16 |  |  | demyristoylation catalytic efficiency relative to deacetylation (HDAC8; HDAC8 purified from Sf9 insect cells, myristoyl- vs acetyl-H3K9): > 2 times; Km (HDAC8; [5]): 60.5 µM; kcat (HDAC8; [5]): 0.0755 ^b S^−1; kcat/Km (HDAC8; [5]): 1,246 ^b S^−1.M^−1 |
| Cc1[nH]c2ccccc2c1CCNCc1ccc(/C=C/C(=O)NO)cc1 [Panobinostat] |  |  |  | much lower than the control | predominantly increased the acetylation of protein bands around 55 kDa |  |
| O=C(CCCCCCC(=O)Nc1ccccc1)NO [SAHA] |  |  |  | much lower than the control | predominantly increased the acetylation of protein bands around 55 kDa |  |
| KQTARKSTGGWW [Acetyl H3K9] |  |  | > 600 |  |  | Km (HDAC8; [5]): > 300 µM; kcat/Km (HDAC8; [5]): 480.8 ^b S^−1.M^−1 |
| Nc1ccccc1NC(=O)c1ccc(CNc2nccc(-c3cccnc3)n2)cc1 [Mocetinostat] |  |  |  | only PCI-34051-treated Jurkat cells exhibited enhanced global protein lysine fatty acylation | did not noticeably increase protein lysine acetylation |  |
